# Measured values taken from ChEMBL document CHEMBL1154198, “Chemical genetics of Plasmodium falciparum” (Nature, 2010).
# Assays:
# Plasmodium falciparum [1] = assay: ST_JUDE: Plasmodium falciparum K1 EC50 (uM) as measured by SYBR green dye; type: functional, organism-based
# Plasmodium falciparum [2] = assay: ST_JUDE: Plasmodium falciparum 3D7 EC50 (uM) as measured by SYBR green dye; type: functional, organism-based
# Trypanosoma brucei = assay: ST_JUDE: Cytotoxicity using luciferase to measure ATP as an indicator of the viability of Trypanosoma brucei; type: functional, organism-based
# [3] = ST_JUDE: Cytotoxicity using luciferase to measure ATP as an indicator of the viability of human foreskin fibroblast cells (BJ); type: toxicity, cell-based
# [4] = ST_JUDE: Cytotoxicity using luciferase to measure ATP as an indicator of the viability of human Burkitt''s lymphoma lymphoblast cells (Raji); type: toxicity, cell-based
# [5] = ST_JUDE: Cytotoxicity using luciferase to measure ATP as an indicator of the viability of human epithelial embryonic kidney cells (HEK293); type: toxicity, cell-based
# Toxoplasma gondii = assay: ST_JUDE: Growth inhibition of to Toxoplasma gondii, in human U-2OS cells, as measured by luciferase.; type: functional, organism-based; conditions: RH, U2OS
# In short: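 T. gondii parasites engineered to express luciferase; drug sensitivity read by luminescence.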
# Leishmania major = assay: ST_JUDE: Cytotoxicity using Alamar Blue to measure viability of Leishmania major; type: functional, organism-based
# In short: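 L. major promastigotes; drug susceptibility read with Alamar Blue.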
# [6] = ST_JUDE: Cytotoxicity using luciferase to measure ATP as an indicator of the viability of human epithelial hepatocellular carcinoma cells (HepG2); type: toxicity, cell-based
# Plasmodium falciparum [7] = assay: ST_JUDE: Cytotoxicity against Plasmodium falciparum K1; type: functional, organism-based
# In short: (§1)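 Asexual P. falciparum grown in human erythrocytes, exposed to compounds for 72 h, and growth read as the DNA quantity in treated versus control cultures. Dose-response run at 12 concentrations from 10 μM to 5 nM.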
# Plasmodium falciparum [8] = assay: ST_JUDE: Cytotoxicity against Plasmodium falciparum W2; type: functional, organism-based
# Plasmodium falciparum [9] = assay: ST_JUDE: Cytotoxicity against Plasmodium falciparum SB-A6; type: functional, organism-based
# Plasmodium falciparum [10] = assay: ST_JUDE: Cytotoxicity against Plasmodium falciparum Dd2; type: functional, organism-based
# Plasmodium falciparum [11] = assay: ST_JUDE: Cytotoxicity against Plasmodium falciparum V1/S; type: functional, organism-based
# Plasmodium falciparum [12] = assay: ST_JUDE: Cytotoxicity against Plasmodium falciparum 3D7; type: functional, organism-based; in short: as §1
# Plasmodium falciparum [13] = assay: ST_JUDE: Cytotoxicity against Plasmodium falciparum D10 transfected with yeast DHOD; type: functional, organism-based
SMILES,EC50 (Plasmodium falciparum [1]) [µM],EC50 (Plasmodium falciparum [2]) [µM],EC50 (Trypanosoma brucei) [µM],EC50 [3] [µM],EC50 [4] [µM],EC50 [5] [µM],EC50 (Toxoplasma gondii) [µM],EC50 (Leishmania major) [µM],EC50 [6] [µM],EC50 (Plasmodium falciparum [7]) [µM],EC50 (Plasmodium falciparum [8]) [µM],EC50 (Plasmodium falciparum [9]) [µM],EC50 (Plasmodium falciparum [10]) [µM],EC50 (Plasmodium falciparum [11]) [µM],EC50 (Plasmodium falciparum [12]) [µM],EC50 (Plasmodium falciparum [13]) [µM]
S=C(N/N=C(/c1ccccc1)c1ccccn1)Nc1ccccc1,0.48,0.317,–,–,–,–,–,–,–,–,–,–,–,–,–,–
COc1cccc(NC(=O)C2c3ccccc3C(=O)N(CC(C)C)C2c2cccs2)c1 (stereo not drawn),–,0.175,7.54,> 40.8,> 40.8,> 40.8,> 22.3,> 17.5,> 40.8,–,–,–,–,–,–,–
CCOc1ccc(N(C(C)=O)C2=C(N(C)C)C(=O)c3ccccc3C2=O)cc1,0.0075,0.0055,1.24,11.2,0.353,> 30.2,10.6,> 12.9,4.82,0.0035,0.0085,0.001,0.0063,0.0055,0.0027,0.001
C=CC[n+]1c(C=C2C=CN(CC)C=C2)sc2ccccc21,0.305,0.425,1.51,> 28.2,1.24,> 28.2,> 15.5,0.0208,> 28.2,> 7.25,> 7.25,1.31,0.696,1.27,1,1.29
CCCCN(CCCC)CC(O)COc1ccccc1C(=O)Nc1ccccc1 (stereo not drawn),0.0424,0.059,21.3,> 53.2,> 53.2,> 53.2,> 29.2,> 22.8,> 53.2,0.0393,0.202,0.144,0.0692,0.0545,0.108,0.163
Cc1ccc(N2C(=O)CC(Sc3nccc(C)n3)C2=O)cc1 (stereo not drawn),> 15,> 15,–,–,–,–,–,–,–,–,–,–,–,–,–,–
CC(Cc1ccccc1)NC1=NS(=O)(=O)c2cc([N+](=O)[O-])ccc21 (stereo not drawn),> 15,1.58,–,–,–,–,–,–,–,–,–,–,–,–,–,–
C=CCN1C=CC=C/C1=C\c1sc2ccccc2[n+]1C,1.2,1.99,10.7,> 35.4,8.34,> 35.4,> 19.4,0.0503,> 35.4,0.94,6.16,2.98,–,> 9.08,1.19,5.69
COC(=O)C1=CNC=C(C(=O)OC)C1c1ccc(Cl)c(Cl)c1,1.67,0.843,17.1,> 45.8,> 45.8,> 45.8,> 25.1,> 19.6,> 45.8,1.36,0.9,> 11.8,0.78,1.78,0.772,> 11.8
NS(=O)(=O)c1ccc(NC(=O)Cc2ccc([N+](=O)[O-])cc2)cc1,> 15,> 15,–,–,–,–,–,–,–,–,–,–,–,–,–,–
O=[N+]([O-])c1cccc(C2Nc3ccccc3-c3nc4ccccc4n32)c1 (stereo not drawn),4.27,3.69,–,–,–,–,–,–,–,–,–,–,–,–,–,–
CN(C)c1ccc(C(O)(c2ccc(N(C)C)cc2)c2ccc(N(C)C)cc2)cc1 [METHYLROSANILINE],0.178,0.62,–,–,–,–,–,–,–,–,–,–,–,–,–,–
O=C(N/N=C/c1ccc([N+](=O)[O-])o1)c1ccc(O)cc1 [NIFUROXAZIDE],3.77,> 15,–,–,–,–,–,–,–,–,–,–,–,–,–,–
O=C(CCCCCN1C(=O)c2cccc3cccc(c23)C1=O)NO [SCRIPTAID],2.22,3.78,–,–,–,–,–,–,–,–,–,–,–,–,–,–
